The test system of one assay is Mus musculus. Nature of the assay: Antiinflammatory activity in mouse assessed as inhibition of TPA-induced mouse ear edema at 500 ug/ear administered 30 mins before TPA challenge measured after 7 hrs relative to untreated control. The class given is functional, organism-based. Put shortly: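 Compound (500 µg) applied to one mouse ear; 30 min later TPA (0.5 µg) applied to both ears. Edema scored after 7 h and expressed as percentage of edema. Mean ± SE, n = 6.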

Assay [1] can be described thus: Inhibition of human DNA polymerase epsilon using poly(dA)/oligo(dT)18 (A/T = 2/1) and dTTP as the DNA template-primer and nucleotide substrate after 60 mins. Put shortly:
(§1)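 Compound in DMSO, sonicated 30 s. Premixed 0 °C, 10 min with enzyme (0.05 units) in 50 mM Tris-HCl pH 7.5, 1 mM DTT, 50% glycerol, 0.1 mM EDTA, then added to standard reaction mixture. Template-primers: poly(dA)/oligo(dT)18 (2/1) for pols, oligo(dT)18 for TdT, poly(rA)/oligo(dT)18 for HIV-1 RT, with [3H]dTTP. 60 min at 37 °C (Taq 74 °C). Activity relative to no-inhibitor control; mean ± SE of three experiments.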

For assay [2], the target named is DNA-directed DNA polymerase (Enterobacteria phage T4, UniProt P04415). Nature of the assay: Inhibition of T4 pol using poly(dA)/oligo(dT)18 (A/T = 2/1) and dTTP as the DNA template-primer and nucleotide substrate after 60 mins. Further details: species or system Tequatrovirus T4. The procedure, abridged: as §1
Sequence of DNA-directed DNA polymerase (P04415 whole entry): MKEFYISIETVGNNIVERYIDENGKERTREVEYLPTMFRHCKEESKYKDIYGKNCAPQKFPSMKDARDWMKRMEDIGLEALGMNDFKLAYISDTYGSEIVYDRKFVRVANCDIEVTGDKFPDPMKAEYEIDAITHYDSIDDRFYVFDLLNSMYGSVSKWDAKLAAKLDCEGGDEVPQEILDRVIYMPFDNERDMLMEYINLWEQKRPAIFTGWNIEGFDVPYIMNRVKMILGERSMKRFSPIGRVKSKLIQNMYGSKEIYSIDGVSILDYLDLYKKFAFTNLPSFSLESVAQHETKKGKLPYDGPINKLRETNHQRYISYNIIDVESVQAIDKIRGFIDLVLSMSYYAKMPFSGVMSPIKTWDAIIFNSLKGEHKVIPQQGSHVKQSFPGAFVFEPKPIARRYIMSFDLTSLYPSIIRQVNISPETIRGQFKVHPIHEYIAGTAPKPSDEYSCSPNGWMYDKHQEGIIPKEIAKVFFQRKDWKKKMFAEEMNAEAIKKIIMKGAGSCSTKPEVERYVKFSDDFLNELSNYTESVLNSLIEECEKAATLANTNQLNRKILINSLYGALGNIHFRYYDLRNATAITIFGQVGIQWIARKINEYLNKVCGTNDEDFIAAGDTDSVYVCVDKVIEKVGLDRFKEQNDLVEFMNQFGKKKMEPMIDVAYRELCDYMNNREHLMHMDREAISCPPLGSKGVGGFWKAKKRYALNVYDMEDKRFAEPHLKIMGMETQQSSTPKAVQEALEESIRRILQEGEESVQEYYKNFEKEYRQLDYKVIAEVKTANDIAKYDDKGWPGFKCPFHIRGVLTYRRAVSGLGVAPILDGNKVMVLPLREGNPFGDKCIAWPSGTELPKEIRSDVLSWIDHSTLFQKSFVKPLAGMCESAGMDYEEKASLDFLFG
Assay [3] deals with DNA-directed DNA/RNA polymerase mu (Homo sapiens, UniProt Q9NP87). Nature of the assay: Inhibition of His-tagged human DNA polymerase mu using poly(dA)/oligo(dT)18 (A/T = 2/1) and dTTP as the DNA template-primer and nucleotide substrate after 60 mins. Put shortly:
as §1

The test system of assay [4] is HCT-116. Nature of the assay: Cytotoxicity against human HCT116 cells by WST-1 assay relative to camptothecin. The class given is functional, cell-based. On the technique in general: Tetrazolium assays rely on reduction of a dye to a coloured formazan, in cell work by metabolically active cells.
Assay [5] concerns HCT-116. Nature of the assay: Cytotoxicity against human HCT116 cells by WST-1 assay relative to aphidicolin. The class given is functional, cell-based.
For the next assay, the species on record is Homo sapiens. The assay can be described thus: Inhibition of histidine-tagged human DNA polymerase gamma using bovine deoxyribonuclease 1-treated DNA and dNTP as the DNA template-primer and nucleotide substrate at 10 uM after 60 mins.
In assay [6] the target is T1, DNA polymerase lambda (Homo sapiens) (UniProt Q9UGP5).
T1 sequence (whole entry): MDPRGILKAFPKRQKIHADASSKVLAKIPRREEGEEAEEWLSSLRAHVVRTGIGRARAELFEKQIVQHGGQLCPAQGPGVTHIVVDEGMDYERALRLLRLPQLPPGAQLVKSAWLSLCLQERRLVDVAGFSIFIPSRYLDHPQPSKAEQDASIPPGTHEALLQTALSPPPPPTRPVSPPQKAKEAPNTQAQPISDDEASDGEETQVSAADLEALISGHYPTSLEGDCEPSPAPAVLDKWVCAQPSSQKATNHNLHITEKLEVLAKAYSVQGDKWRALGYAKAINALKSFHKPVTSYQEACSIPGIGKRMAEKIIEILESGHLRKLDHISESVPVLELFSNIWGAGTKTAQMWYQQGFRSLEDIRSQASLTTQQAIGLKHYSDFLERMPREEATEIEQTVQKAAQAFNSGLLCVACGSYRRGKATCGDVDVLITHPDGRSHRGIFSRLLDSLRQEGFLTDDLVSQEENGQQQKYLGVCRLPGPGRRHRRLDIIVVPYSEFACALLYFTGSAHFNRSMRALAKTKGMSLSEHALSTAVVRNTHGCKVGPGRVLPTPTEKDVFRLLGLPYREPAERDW
Nature of the assay: Inhibition of recombinant His-tagged human DNA polymerase lambda using poly(dA)/oligo(dT)18 (A/T = 2/1) and dTTP as the DNA template-primer and nucleotide substrate at 10 uM after 60 mins. Put shortly: as §1

The target of assay [7] is Inosine-5'-monophosphate dehydrogenase 2 (Mus musculus, UniProt P24547). The assay can be described thus: Inhibition of mouse IMP dehydrogenase type 2. Put shortly: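 Calf primase of pol α and mouse IMP dehydrogenase type II measured by standard assays per manufacturer's specifications. Activity relative to no-compound control (100%).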
Sequence of Inosine-5'-monophosphate dehydrogenase 2 (P24547 whole entry): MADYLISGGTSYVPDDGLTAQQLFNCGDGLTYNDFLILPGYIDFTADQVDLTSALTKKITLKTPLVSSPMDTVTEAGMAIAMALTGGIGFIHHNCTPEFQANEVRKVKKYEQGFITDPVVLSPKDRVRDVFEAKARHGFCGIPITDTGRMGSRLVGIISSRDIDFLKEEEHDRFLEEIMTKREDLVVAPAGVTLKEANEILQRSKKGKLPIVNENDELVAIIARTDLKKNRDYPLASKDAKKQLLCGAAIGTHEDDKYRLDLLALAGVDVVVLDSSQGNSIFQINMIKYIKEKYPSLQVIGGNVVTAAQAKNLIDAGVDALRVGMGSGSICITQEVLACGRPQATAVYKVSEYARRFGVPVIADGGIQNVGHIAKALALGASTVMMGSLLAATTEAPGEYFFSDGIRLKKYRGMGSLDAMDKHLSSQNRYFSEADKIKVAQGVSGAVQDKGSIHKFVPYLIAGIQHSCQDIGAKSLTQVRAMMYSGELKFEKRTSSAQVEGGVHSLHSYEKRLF
The subject of another assay is Nucleic Acid. Nature of the assay: Binding affinity to DNA assessed as thermal transition of DNA relative to control. The assay is classed as nucleic-acid assay.
Assay [8] can be described thus: Inhibition of histidine-tagged human DNA polymerase gamma using poly(dA)/oligo(dT)18 (A/T = 2/1) and dTTP as the DNA template-primer and nucleotide substrate after 60 mins. The procedure, abridged:
as §1

A further assay deals with T7 RNA polymerase (Enterobacteria phage T7, UniProt P00573). The assay can be described thus: Inhibition of T7 RNA polymerase using salmon sperm DNA and [3H]UTP at 25 degree C after 30 mins by liquid scintillation counting. On the set-up: species or system Escherichia phage T7.
Sequence of T7 RNA polymerase (P00573 whole entry): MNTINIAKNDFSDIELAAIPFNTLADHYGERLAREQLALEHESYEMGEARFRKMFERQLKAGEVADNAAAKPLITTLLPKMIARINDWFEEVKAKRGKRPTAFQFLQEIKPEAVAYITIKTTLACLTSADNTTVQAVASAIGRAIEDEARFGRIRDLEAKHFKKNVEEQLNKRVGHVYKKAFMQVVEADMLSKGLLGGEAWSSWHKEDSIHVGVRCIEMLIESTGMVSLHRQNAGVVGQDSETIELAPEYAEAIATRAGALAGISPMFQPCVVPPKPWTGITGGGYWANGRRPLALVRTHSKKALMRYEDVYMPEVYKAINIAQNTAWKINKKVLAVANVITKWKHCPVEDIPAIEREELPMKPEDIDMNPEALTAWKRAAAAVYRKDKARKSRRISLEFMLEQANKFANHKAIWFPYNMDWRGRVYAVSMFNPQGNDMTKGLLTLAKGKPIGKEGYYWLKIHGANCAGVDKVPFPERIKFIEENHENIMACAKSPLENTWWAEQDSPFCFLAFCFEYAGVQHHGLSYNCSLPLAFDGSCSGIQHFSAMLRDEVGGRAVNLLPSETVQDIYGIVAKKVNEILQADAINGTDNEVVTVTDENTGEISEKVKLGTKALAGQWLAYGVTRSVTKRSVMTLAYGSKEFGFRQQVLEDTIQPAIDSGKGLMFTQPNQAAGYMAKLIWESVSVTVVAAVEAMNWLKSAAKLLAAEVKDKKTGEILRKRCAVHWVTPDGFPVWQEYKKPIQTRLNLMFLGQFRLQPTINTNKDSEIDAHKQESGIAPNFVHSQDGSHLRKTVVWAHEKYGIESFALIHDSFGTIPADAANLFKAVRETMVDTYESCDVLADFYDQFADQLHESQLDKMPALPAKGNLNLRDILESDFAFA
The target of assay [9] is T1, DNA polymerase lambda (Homo sapiens). Nature of the assay: Inhibition of recombinant His-tagged human DNA polymerase lambda using bovine deoxyribonuclease 1-treated DNA and dNTP as the DNA template-primer and nucleotide substrate at 10 uM after 60 mins.
Assay [10] addresses T2, DNA polymerase kappa (Homo sapiens) (UniProt Q9UBT6).
T2 sequence (whole entry): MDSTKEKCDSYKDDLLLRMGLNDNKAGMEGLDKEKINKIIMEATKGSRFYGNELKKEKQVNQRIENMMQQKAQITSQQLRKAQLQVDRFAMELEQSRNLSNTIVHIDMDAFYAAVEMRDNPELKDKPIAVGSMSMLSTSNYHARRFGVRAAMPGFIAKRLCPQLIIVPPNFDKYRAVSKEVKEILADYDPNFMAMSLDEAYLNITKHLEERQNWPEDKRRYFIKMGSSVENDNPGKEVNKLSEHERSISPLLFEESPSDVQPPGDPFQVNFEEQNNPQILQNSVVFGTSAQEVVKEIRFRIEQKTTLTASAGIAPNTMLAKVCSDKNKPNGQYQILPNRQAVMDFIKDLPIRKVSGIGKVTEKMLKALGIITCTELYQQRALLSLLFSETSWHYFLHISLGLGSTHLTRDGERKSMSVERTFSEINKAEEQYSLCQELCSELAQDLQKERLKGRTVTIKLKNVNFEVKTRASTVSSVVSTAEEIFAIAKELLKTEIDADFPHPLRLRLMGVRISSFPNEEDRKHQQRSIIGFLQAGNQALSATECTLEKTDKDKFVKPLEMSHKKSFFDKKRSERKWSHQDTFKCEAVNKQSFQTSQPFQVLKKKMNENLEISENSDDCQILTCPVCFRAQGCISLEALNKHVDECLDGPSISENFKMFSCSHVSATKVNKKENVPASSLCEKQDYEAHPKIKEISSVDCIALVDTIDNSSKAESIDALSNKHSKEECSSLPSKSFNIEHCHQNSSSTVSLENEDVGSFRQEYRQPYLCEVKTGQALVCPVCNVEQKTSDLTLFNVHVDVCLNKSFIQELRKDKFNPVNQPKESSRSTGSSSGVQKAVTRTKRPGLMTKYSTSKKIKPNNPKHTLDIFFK
Nature of the assay: Inhibition of C-terminal His6-tagged human DNA polymerase kappa (amino acids 1 to 560) using bovine deoxyribonuclease 1-treated DNA and dNTP as the DNA template-primer and nucleotide substrate at 10 uM after 60 mins.

Assay [11] can be described thus: Inhibition of calf DNA polymerase alpha using poly(dA)/oligo(dT)18 (A/T = 2/1) and dTTP as the DNA template-primer and nucleotide substrate after 60 mins. On the set-up: species or system Bos taurus. Put shortly: as §1

Active and inactive are the calls of the source. The calls are words filed in the database; no cut-off is given here.

Sequence of DNA-directed DNA/RNA polymerase mu (Q9NP87 whole entry): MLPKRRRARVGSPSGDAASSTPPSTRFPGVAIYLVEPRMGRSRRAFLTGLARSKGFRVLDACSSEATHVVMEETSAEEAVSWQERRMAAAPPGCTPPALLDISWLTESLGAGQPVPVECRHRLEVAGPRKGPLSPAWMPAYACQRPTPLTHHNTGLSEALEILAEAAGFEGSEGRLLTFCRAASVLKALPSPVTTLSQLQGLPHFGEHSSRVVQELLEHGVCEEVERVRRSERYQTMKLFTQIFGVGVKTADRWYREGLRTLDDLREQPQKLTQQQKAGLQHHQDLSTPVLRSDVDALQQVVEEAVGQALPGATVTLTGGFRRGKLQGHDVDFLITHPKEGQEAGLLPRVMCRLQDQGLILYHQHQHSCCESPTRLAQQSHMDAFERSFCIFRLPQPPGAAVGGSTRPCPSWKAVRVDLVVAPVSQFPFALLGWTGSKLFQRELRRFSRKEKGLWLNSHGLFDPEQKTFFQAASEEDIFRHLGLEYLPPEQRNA

For the compound `CCCCCCCC/C=C\CCCCCCCC(=O)Oc1cccc2c1C(=O)C=CC2=O`, the outcome with Mus musculus, in the assay with HCT-116 [4] and in the assay with HCT-116 [5] was Active. The IC50 in [1] was 0.7 µM; in [2], greater than 100 µM; in assay [3], 10.8 µM; in assay [7] it was greater than 100 µM; in assay [8], 0.72 µM; at T7 RNA polymerase, greater than 100 µM. Moreover, the half-maximal inhibitory concentration (IC50) in assay [11] turned out to be 0.68 µM. Besides, the inhibition entry (in the assay listed under Homo sapiens; in assay [6]; in [9]; in assay [10]) was “Active” in each case. For the same compound, in the assay with Nucleic Acid, the outcome was inactive.

Consider `CCCCCCCCCCCC(=O)Oc1cccc2c1C(=O)C=CC2=O`, for which the outcome with Mus musculus was Active. Moreover, the IC50 in assay [1] is 6.6 µM; in [2] it was greater than 100 µM; in assay [3], 7.9 µM; in assay [7], greater than 100 µM; in assay [8], 6.5 µM; on T7 RNA polymerase, greater than 100 µM. Besides, the half-maximal inhibitory concentration (IC50) in assay [11] was found to be 6.3 µM. Also, the inhibition result (in the assay listed under Homo sapiens; in assay [6]; in assay [9]; in [10]) was “Active” throughout. For the same compound, the outcome in the assay with Nucleic Acid was inactive.

Broadly, the IC50 is the concentration that gives 50% inhibition. Low values mean higher potency, high ones lower potency.

These data come from ChEMBL document CHEMBL1914406, “Inhibitory effect of novel 5-O-acyl juglones on mammalian DNA polymerase activity, cancer cell growth and inflammatory response” (Bioorg Med Chem, 2011).
